pIC50: −log10 of the molar value. Calls of active or inactive are those of the source. The calls are words filed in the database; no cut-off is given here.
Columns and labels:
[1] = Cytotoxicity against […] cells assessed as growth inhibition at 50 uM after 48 hrs by MTT assay relative to control; type: functional; conditions: Mus musculus, 4T1, 48 h; read-out: GI
Procedure, shortened: (§1)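 Cells grown in DMEM or MEM with 10% FBS at 37 °C, 5% CO2. Seeded at 1×10^4 cells/well, incubated 48 h, then exposed to compound for 48 h with vehicle control. MTT (5 mg/mL stock) added for 4 h; formazan dissolved in DMSO, absorbance read at 570 nm. Preliminary screen at 50 µM. Compounds giving >50% inhibition were tested for dose-response curves; IC50 derived by linear regression of % inhibition versus concentration. Mean of three independent experiments in triplicate.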

[2] = Cytotoxicity against human MDA-MB-231 cells assessed as reduction in cell viability after 48 hrs by MTT assay; type: functional, cell-based; conditions: MDA-MB-231, 48 h; procedure, shortened: as §1
[3] = Selectivity ratio of IC50 for human MCF10A cells to IC50 for human A549 cells; type: ADME, cell-based; conditions: MCF10A cells versus A549 cells, read-out: Ratio IC50
[4] = Cytotoxicity against human BT549 cells assessed as reduction in cell viability after 48 hrs by MTT assay; type: functional, cell-based; conditions: BT-549, 48 h; procedure, shortened: as §1
[5] = Cell cycle arrest in human MDA-MB-231 cells assessed as after 24 hrs by propidium iodide staining based FACS analysis
[6] = Cell cycle arrest in human MDA-MB-231 cells assessed as accumulation at G2/M phase after 24 hrs by propidium iodide staining based FACS analysis; type: functional; conditions: in the assay text read “G0/G1” for “G2/M”
Procedure, shortened: (§2)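 MDA-MB-231 at 1×10^6 cells/well treated with 1, 2 or 4 µM for 24 h, with a DMSO control. Cells harvested by trypsin, washed with PBS and fixed in 70% ethanol for 30 min at 4 °C. Stained 15 min at room temperature in the dark with PI buffer containing Triton X and DNase-free RNase A. Analysed by flow cytometry; G0/G1, S and G2/M fractions quantified.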

[7] = Cytotoxicity against human A549 cells assessed as reduction in cell viability after 48 hrs by MTT assay; type: functional, cell-based; conditions: A549, 48 h; procedure, shortened: as §1
MDA-MB-231 [8] = assay: Induction of apoptosis in human MDA-MB-231 cells assessed as cell wall deformation at 1 to 4 uM after 24 hrs by phase contrast microscopic analysis; type: functional, cell-based
Procedure, shortened: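 MDA-MB-231 treated at 1, 2 or 4 µM for 24 h. Morphology examined and photographed by phase contrast microscopy against untreated control cells.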

[9] = Cytotoxicity against human MCF7 cells assessed as growth inhibition at 50 uM after 48 hrs by MTT assay relative to control; type: functional; conditions: MCF7, 48 h, read-out: GI; procedure, shortened: as §1
MDA-MB-231 [10] = assay: Induction of apoptosis in human MDA-MB-231 cells assessed as late apoptotic cells at 2 uM after 24 hrs by Annexin V-FITC/propidium iodide-staining based FACS analysis (reference value: 3.6 %); type: functional
MDA-MB-231 [11] = assay: Induction of apoptosis in human MDA-MB-231 cells assessed as formation of condensed nuclei at 1 to 4 uM after 24 hrs by DAPI dye-based fluorescent microscopic analysis; type: functional, cell-based
Procedure, shortened: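 MDA-MB-231 grown at 1×10^6 cells/well in 6-well plates and treated at 1.0, 2.0 or 4.0 µM for 24 h, with untreated controls. Cells washed twice with PBS, fixed in 4% paraformaldehyde and stained with 10 µg/mL DAPI. Nuclei examined by fluorescence microscopy (excitation 359 nm, emission 461 nm) at 200×.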

MDA-MB-231 [12] = assay: Induction of apoptosis in human MDA-MB-231 cells assessed as increase in cleaved PARP expression after 24 hrs by Western blot analysis; type: functional, cell-based
Procedure, shortened: (§3)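 MDA-MB-231 treated at 1, 2 or 4 µM for 24 h. Whole-cell extracts prepared in RIPA buffer. Blots probed with rabbit anti-caspase-3, anti-Bcl2 and anti-β-actin (1:1000) and anti-Bax (1:500), then HRP secondaries and ECL detection. Membranes stripped and reprobed. Bands quantified by densitometry as fold change versus control. Mean ± SEM, n=3.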

[13] = Cell cycle arrest in human MDA-MB-231 cells assessed as accumulation at S phase at 4 uM after 24 hrs by propidium iodide staining based FACS analysis (reference value: 24.6 %); type: functional; procedure, shortened: as §2
MDA-MB-231 [14] = assay: Induction of apoptosis in human MDA-MB-231 cells assessed as decrease in Bcl2 expression after 24 hrs by Western blot analysis; type: functional, cell-based; procedure, shortened: as §3
[15] = Cell cycle arrest in human MDA-MB-231 cells assessed as accumulation at G0/G1 phase at 2 uM after 24 hrs by propidium iodide staining based FACS analysis (reference value: 50.4 %); type: functional; procedure, shortened: as §2
MDA-MB-231 [16] = assay: Induction of apoptosis in human MDA-MB-231 cells assessed as late apoptotic cells at 4 uM after 24 hrs by Annexin V-FITC/propidium iodide-staining based FACS analysis (reference value: 3.6 %); type: functional
MDA-MB-231 [17] = assay: Induction of apoptosis in human MDA-MB-231 cells assessed as viable cells at 2 uM after 24 hrs by Annexin V-FITC/propidium iodide-staining based FACS analysis (reference value: 89.5 %); type: functional; conditions: MDA-MB-231, 24 h, read-out: Activity
[18] = Cytotoxicity against human MCF7 cells assessed as reduction in cell viability after 48 hrs by MTT assay; type: functional, cell-based; conditions: MCF7, 48 h; procedure, shortened: as §1
MDA-MB-231 [19] = assay: Induction of apoptosis in human MDA-MB-231 cells assessed as late apoptotic cells after 24 hrs by Annexin V-FITC/propidium iodide-staining based FACS analysis; type: functional, cell-based
MDA-MB-231 [20] = assay: Induction of apoptosis in human MDA-MB-231 cells assessed as viable cells at 1 uM after 24 hrs by Annexin V-FITC/propidium iodide-staining based FACS analysis (reference value: 89.5 %); type: functional; conditions: MDA-MB-231, 24 h, read-out: Activity
MDA-MB-231 [21] = assay: Induction of apoptosis in human MDA-MB-231 cells assessed as increase in Bax expression after 24 hrs by Western blot analysis; type: functional, cell-based; procedure, shortened: as §3
[22] = Cell cycle arrest in human MDA-MB-231 cells assessed as accumulation at G0/G1 phase at 1 uM after 24 hrs by propidium iodide staining based FACS analysis (reference value: 50.4 %); type: functional; procedure, shortened: as §2
MDA-MB-231 [23] = assay: Induction of apoptosis in human MDA-MB-231 cells assessed as reduction in viable cells at 1 to 4 uM after 24 hrs by phase contrast microscopic analysis; type: functional, cell-based
Procedure, shortened: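 MDA-MB-231 cells were exposed for 24 h to 1, 2 and 4 μM beside a control. Morphology (shrinkage, deformation, number of viable cells) was examined and photographed by phase contrast microscopy.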

MDA-MB-231 [24] = assay: Induction of apoptosis in human MDA-MB-231 cells assessed as necrotic cells at 4 uM after 24 hrs by Annexin V-FITC/propidium iodide-staining based FACS analysis (reference value: 2.8 %); type: functional
MDA-MB-231 [25] = assay: Induction of apoptosis in human MDA-MB-231 cells assessed as viable cells at 4 uM after 24 hrs by Annexin V-FITC/propidium iodide-staining based FACS analysis (reference value: 89.5 %); type: functional; conditions: MDA-MB-231, 24 h, read-out: Activity

## CC(C)n1c(/C=C2/C(=O)Nc3ccc(Br)cc32)nc2ccccc21
[1]
  inhibition of growth at 50 µM: > 50%
[2]
  pIC50: 5.49
[3]
  selectivity ratio: 6.5
[4]
  pIC50: 4.86
[5]
  Activity: Dose-dependent effect
[6]
  Activity: Dose-dependent effect
[7]
  pIC50: 5.06
MDA-MB-231 [8]
  Activity: Active
[9]
  inhibition of growth at 50 µM: > 50%
MDA-MB-231 [10]
  Activity: 4.4%
MDA-MB-231 [11]
  Activity: Active
MDA-MB-231 [12]
  Activity: Dose-dependent effect
[13]
  Activity: 11.3%
MDA-MB-231 [14]
  Activity: Dose-dependent effect
[15]
  Activity: 64.3%
MDA-MB-231 [16]
  Activity: 7.1%
MDA-MB-231 [17]
  viability at 2 µM: 73.6%
[18]
  pIC50: 4.83
MDA-MB-231 [19]
  Activity: Dose-dependent effect
MDA-MB-231 [20]
  viability at 1 µM: 83.3%
MDA-MB-231 [21]
  Activity: Dose-dependent effect
[22]
  Activity: 57.2%
MDA-MB-231 [23]
  Activity: Active
MDA-MB-231 [24]
  Activity: 4.2%
MDA-MB-231 [25]
  viability at 4 µM: 65.3%

From ChEMBL document CHEMBL3865824, “New (E)-1-alkyl-1H-benzo[d]imidazol-2-yl)methylene)indolin-2-ones: Synthesis, in vitro cytotoxicity evaluation and apoptosis inducing studies” (Eur J Med Chem, 2016)
